≈ marks a conversion by molar mass, not a printed value. Calls of active or inactive are those of the source. The rule behind the calls is not given here.
Columns and labels:
Aspergillus niger [1] = assay: Antifungal activity against Aspergillus niger ATCC 1004 at <100 ug/ml at pH 5.6 after 5 days in absence of 10% beef serum; format: functional, organism-based
Procedure, shortened: (§1)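 Agar-dilution MIC in Sabouraud dextrose agar at pH 5.6 or 7.0, with or without 10% beef serum. Plates were incubated at 28 °C for 5 days. MIC is the lowest concentration (µg/mL) giving 100% inhibition. Steps were 1 µg/mL up to 10, 2 µg/mL from 10–20, and 10 µg/mL from 20–100; 100 µg/mL was the top level, and no inhibition there is scored as >100.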

Mucor mucedo [2] = assay: Antifungal activity against Mucor mucedo ATCC 7941 at <100 ug/ml at pH 5.6 after 20 h in absence of 10% beef serum
Candida albicans [3] = assay: Antifungal activity against Candida albicans ATCC 10231 at <100 ug/ml at pH 7 after 20 h in presence of 10% beef serum
Candida albicans [4] = assay: Antifungal activity against Candida albicans ATCC 10231 at <100 ug/ml at pH 5.6 after 20 h in presence of 10% beef serum
[5] = tested on: Trichophyton mentagrophytes; assay: Antifungal activity against Trichophyton mentagrophytes ATCC 9129 at <100 ug/ml at pH 5.6 after 5 days in presence of 10% beef serum; format: functional, organism-based; procedure, shortened: as §1
[6] = tested on: Trichophyton mentagrophytes; assay: Antifungal activity against Trichophyton mentagrophytes ATCC 9129 at <100 ug/ml at pH 5.6 after 5 days in absence of 10% beef serum; format: functional, organism-based; procedure, shortened: as §1
Mucor mucedo [7] = assay: Antifungal activity against Mucor mucedo ATCC 7941 at <100 ug/ml at pH 7 after 20 h in presence of 10% beef serum
[8] = tested on: Trichophyton mentagrophytes; assay: Antifungal activity against Trichophyton mentagrophytes ATCC 9129 at <100 ug/ml at pH 7 after 5 days in presence of 10% beef serum; format: functional, organism-based; procedure, shortened: as §1
Candida albicans [9] = assay: Antifungal activity against Candida albicans ATCC 10231 at <100 ug/ml at pH 5.6 after 20 h in absence of 10% beef serum
Aspergillus niger [10] = assay: Antifungal activity against Aspergillus niger ATCC 1004 at <100 ug/ml at pH 7 after 5 days in presence of 10% beef serum; format: functional, organism-based; procedure, shortened: as §1
Mucor mucedo [11] = assay: Antifungal activity against Mucor mucedo ATCC 7941 at <100 ug/ml at pH 7 after 20 h in absence of 10% beef serum
Candida albicans [12] = assay: Antifungal activity against Candida albicans ATCC 10231 at <100 ug/ml at pH 7 after 20 h in absence of 10% beef serum
Mucor mucedo [13] = assay: Antifungal activity against Mucor mucedo ATCC 7941 at <100 ug/ml at pH 5.6 after 20 h in presence of 10% beef serum
[14] = tested on: Trichophyton mentagrophytes; assay: Antifungal activity against Trichophyton mentagrophytes ATCC 9129 at <100 ug/ml at pH 7 after 5 days in absence of 10% beef serum; format: functional, organism-based; procedure, shortened: as §1
Aspergillus niger [15] = assay: Antifungal activity against Aspergillus niger ATCC 1004 at <100 ug/ml at pH 7 after 5 days in absence of 10% beef serum; format: functional, organism-based; procedure, shortened: as §1
Aspergillus niger [16] = assay: Antifungal activity against Aspergillus niger ATCC 1004 at <100 ug/ml at pH 5.6 after 5 days in presence of 10% beef serum; format: functional, organism-based; procedure, shortened: as §1
Mucor mucedo [17] = assay: Antifungal activity against Mucor mucedo ATCC 7941 at pH 5.6 after 20 h in presence of 10% beef serum; details: ATCC 7941, 20 h
Mucor mucedo [18] = assay: Antifungal activity against Mucor mucedo ATCC 7941 at pH 7 after 20 h in absence of 10% beef serum; details: ATCC 7941, 20 h
[19] = tested on: Trichophyton mentagrophytes; assay: Antifungal activity against Trichophyton mentagrophytes ATCC 9129 at pH 5.6 after 5 days in absence of 10% beef serum; format: functional; details: Trichophyton mentagrophytes, ATCC 9129, 120 h; read-out: MIC; procedure, shortened: as §1
Mucor mucedo [20] = assay: Antifungal activity against Mucor mucedo ATCC 7941 at pH 5.6 after 20 h in absence of 10% beef serum; details: ATCC 7941, 20 h
[21] = tested on: Trichophyton mentagrophytes; assay: Antifungal activity against Trichophyton mentagrophytes ATCC 9129 at pH 7 after 5 days in absence of 10% beef serum; format: functional; details: Trichophyton mentagrophytes, ATCC 9129, 120 h; read-out: MIC; procedure, shortened: as §1
Candida albicans [22] = assay: Antifungal activity against Candida albicans ATCC 10231 at pH 7 after 20 h in absence of 10% beef serum; details: ATCC 10231, 20 h
Aspergillus niger [23] = assay: Antifungal activity against Aspergillus niger ATCC 1004 at pH 7 after 5 days in presence of 10% beef serum; format: functional; details: Aspergillus niger, ATCC 1004, 120 h; read-out: MIC; procedure, shortened: as §1
[24] = tested on: Trichophyton mentagrophytes; assay: Antifungal activity against Trichophyton mentagrophytes ATCC 9129 at pH 7 after 5 days in presence of 10% beef serum; format: functional; details: Trichophyton mentagrophytes, ATCC 9129, 120 h; read-out: MIC; procedure, shortened: as §1
[25] = tested on: Trichophyton mentagrophytes; assay: Antifungal activity against Trichophyton mentagrophytes ATCC 9129 at pH 5.6 after 5 days in presence of 10% beef serum; format: functional; details: Trichophyton mentagrophytes, ATCC 9129, 120 h; read-out: MIC; procedure, shortened: as §1
Candida albicans [26] = assay: Antifungal activity against Candida albicans ATCC 10231 at pH 5.6 after 20 h in presence of 10% beef serum; details: ATCC 10231, 20 h
Aspergillus niger [27] = assay: Antifungal activity against Aspergillus niger ATCC 1004 at pH 7 after 5 days in absence of 10% beef serum; format: functional; details: Aspergillus niger, ATCC 1004, 120 h; read-out: MIC; procedure, shortened: as §1
Aspergillus niger [28] = assay: Antifungal activity against Aspergillus niger ATCC 1004 at pH 5.6 after 5 days in absence of 10% beef serum; format: functional; details: Aspergillus niger, ATCC 1004, 120 h; read-out: MIC; procedure, shortened: as §1
Candida albicans [29] = assay: Antifungal activity against Candida albicans ATCC 10231 at pH 7 after 20 h in presence of 10% beef serum; details: ATCC 10231, 20 h
Candida albicans [30] = assay: Antifungal activity against Candida albicans ATCC 10231 at pH 5.6 after 20 h in absence of 10% beef serum; details: ATCC 10231, 20 h
Mucor mucedo [31] = assay: Antifungal activity against Mucor mucedo ATCC 7941 at pH 7 after 20 h in presence of 10% beef serum; details: ATCC 7941, 20 h
Aspergillus niger [32] = assay: Antifungal activity against Aspergillus niger ATCC 1004 at pH 5.6 after 5 days in presence of 10% beef serum; format: functional; details: Aspergillus niger, ATCC 1004, 120 h; read-out: MIC; procedure, shortened: as §1

| SMILES | inhibition (Aspergillus niger [1]) | inhibition (Mucor mucedo [2]) | inhibition (Candida albicans [3]) | inhibition (Candida albicans [4]) | inhibition [5] | inhibition [6] | inhibition (Mucor mucedo [7]) | inhibition [8] | inhibition (Candida albicans [9]) | inhibition (Aspergillus niger [10]) | inhibition (Mucor mucedo [11]) | inhibition (Candida albicans [12]) | inhibition (Mucor mucedo [13]) | inhibition [14] | inhibition (Aspergillus niger [15]) | inhibition (Aspergillus niger [16]) | MIC (Mucor mucedo [17]) | MIC (Mucor mucedo [18]) | MIC [19] | MIC (Mucor mucedo [20]) | further results |
| --- | --- | --- | --- | --- | --- | --- | --- | --- | --- | --- | --- | --- | --- | --- | --- | --- | --- | --- | --- | --- | --- |
| COC(=O)/C=C/CC(=O)OC | inactive | inactive | inactive | inactive | inactive | inactive | inactive | inactive | inactive | inactive | inactive | inactive | inactive | inactive | inactive | inactive |  |  |  |  |  |
| COC(=O)C#CC(=O)OC | inactive |  | inactive | inactive | inactive |  | inactive | inactive | inactive | inactive |  | inactive |  | inactive | inactive | inactive | 30 µg/mL | 70 µg/mL (≈ 493 µM) | 40 µg/mL (≈ 281 µM) | 8 µg/mL (≈ 56.3 µM) |  |
| CCCCCCOC(=O)/C=C\C(=O)OCCCCCC | inactive | inactive | inactive | inactive | inactive | inactive | inactive | inactive | inactive | inactive | inactive | inactive | inactive | inactive | inactive | inactive |  |  |  |  |  |
| O=c1[nH]cc(F)c(=O)[nH]1 | inactive | inactive | inactive | inactive | inactive | inactive | inactive | inactive | inactive | inactive | inactive | inactive | inactive | inactive | inactive | inactive |  |  |  |  |  |
| C[C@@H]1[C@H](O)[C@@H](C)/C=C/C=C/C=C/C=C/C=C/C=C/C=C/[C@H](O[C@@H]2O[C@H](C)[C@@H](O)[C@H](N)[C@@H]2O)C[C@@H]2O[C@](O)(C[C@@H](O)C[C@@H](O)[C@H](O)CC[C@@H](O)C[C@@H](O)CC(=O)O[C@H]1C)C[C@H](O)[C@H]2C(=O)O [AMPHOTERICIN B] |  |  |  |  |  |  |  |  |  |  |  |  |  |  |  |  | < 1 µg/mL | < 1 µg/mL | < 1 µg/mL | < 1 µg/mL | MIC [21]: < 1 µg/mL; MIC (Candida albicans [22]): < 1 µg/mL; MIC (Aspergillus niger [23]): < 1 µg/mL; MIC [24]: < 1 µg/mL; MIC [25]: < 1 µg/mL; MIC (Candida albicans [26]): < 1 µg/mL; MIC (Aspergillus niger [27]): < 1 µg/mL; MIC (Aspergillus niger [28]): < 1 µg/mL; MIC (Candida albicans [29]): < 1 µg/mL; MIC (Candida albicans [30]): < 1 µg/mL; MIC (Mucor mucedo [31]): < 1 µg/mL; MIC (Aspergillus niger [32]): < 1 µg/mL |

From ChEMBL document CHEMBL3244142, “Antifungal properties of 2-bromo-3-fluorosuccinic acid esters and related compounds” (1977)
